Source: PubChem BioAssay
MrgX1 agonist: activates human MrgX1 receptor signaling. MrgX1-HEK293 cells, Fluo-4 calcium fluorescence, agonist mode; hits give high values. B-score at 10 µM. 0.44% of 310,000 active;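 active means calcium response B-score plate-corrected fluorescence ratio at least 3 library SD, with starting fluorescence B-score inside 5 SD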
Target sequence (Q96LB2 whole entry, looked up): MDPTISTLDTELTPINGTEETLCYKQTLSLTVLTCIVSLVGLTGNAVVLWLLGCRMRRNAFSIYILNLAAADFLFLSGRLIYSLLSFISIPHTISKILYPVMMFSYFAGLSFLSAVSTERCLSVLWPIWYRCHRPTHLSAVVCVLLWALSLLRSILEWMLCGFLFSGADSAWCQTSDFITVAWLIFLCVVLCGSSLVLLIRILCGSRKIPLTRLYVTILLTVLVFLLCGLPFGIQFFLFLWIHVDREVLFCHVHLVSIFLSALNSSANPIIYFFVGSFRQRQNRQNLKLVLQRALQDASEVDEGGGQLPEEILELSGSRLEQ
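Material: MrgX1-expressing HEK293 cells; input: 15,000 cells per well; doses: test compound given as first of three sequential additions; schedule: overnight plating before 1 h dye loading; technique: Fluo-4 NW calcium-flux fluorescence, kinetic read; evaluation: baseline-normalised fluorescence change ratio, B-scored; control set: plate-wise positive and negative controls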
RGS4 inh: human RGS4 inhibition. P49798. HEK293 M3R/RGS4 inducible, Fluo-4 calcium flux; hits give high values; triggered by carbachol at its EC20. B-score at 10 µM. 0.45% of 310,000 active. AID 463165;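 active means B-score, a plate-corrected calcium signal, over three deviations above library mean, with baseline fluorescence within five deviations of library mean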;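 further: RGS4 expression induced by doxycycline in cells with stable M3 receptor; B-score is computed from the integrated fluorescence ratio over baseline after carbachol; higher B-score means a larger calcium signal and so more RGS4 inhibition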
Target sequence (P49798 whole entry, looked up): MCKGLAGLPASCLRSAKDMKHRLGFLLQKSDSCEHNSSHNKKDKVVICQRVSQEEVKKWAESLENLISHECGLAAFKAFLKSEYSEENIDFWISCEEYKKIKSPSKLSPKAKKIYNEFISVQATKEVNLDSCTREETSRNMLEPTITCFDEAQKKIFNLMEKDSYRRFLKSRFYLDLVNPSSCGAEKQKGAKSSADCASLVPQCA
MrgX1 PAM: allosterically activates human MrgX1 receptor signaling; Q96LB2; MrgX1-HEK293, Fluo-4 calcium flux, FDSS; hits give high values; B-score at 10 µM; 0.63% of 310,000 active;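 active means plate-corrected calcium response at least 3 library SD above typical, normal starting fluorescence, not activating the receptor alone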;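 further: compound read alongside a low EC10 to EC30 dose of BAM8-22 agonist; peak minus trough fluorescence over baseline measured at the second addition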
RGS4 act: RGS4 potentiation or activation; HEK293 M3R/inducible RGS4, carbachol calcium flux Fluo4; hits give low values; B-score at 10 µM; 0.92% of 310,000 active; AID 463111;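 active means B-score of the integrated calcium signal more than 4 SD below the library mean, with starting fluorescence not abnormally high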;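 further: negative B-score means reduced calcium response which marks RGS4 activation or potentiation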
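test system = HEK293 cells with stable M3R and inducible RGS4 | schedule = recording 10 s baseline at 1 Hz, 100 s post-agonist | technique = Fluo4-AM (2 µM) calcium-flux fluorescence, kinetic read | measure = Agonist-evoked peak-minus-minimum fluorescence over baseline, integrated ratio, B score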
MrgX1 antagonist: antagonists of human MrgX1 receptor. Q96LB2. MRGX1-HEK293 calcium flux, Fluo-4, BAM8-22 antagonism; hits give low values. B-score at 10 µM. 1.3% of 310,000 active. AID 588676;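 active means calcium-response B-score plate-corrected more than 3 library SD below zero, starting fluorescence within 5 deviations, no agonist response on first addition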;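 further: peak minus trough fluorescence over baseline after final BAM8-22 challenge near maximal dose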
RGS4 act valid: confirmation of RGS4 activators; shares compounds with RGS4 act; HEK293 M3R/RGS4 inducible, carbachol calcium flux Fluo4; inhibition, % at 10 µM; 89% of 1,100 active; AID 602282;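 active means inhibition above 3 SD of the buffer control wells, cut at about 41% in these data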;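 further: signal is the integrated peak-minus-minimum Fluo4 fluorescence over baseline ratio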
RGS4 act ctr: counter-screen for RGS4 activators: effect in non-induced cells; HEK293 M3R non-induced RGS4, Fluo4 calcium flux; after carbachol challenge at its EC90; 82% of 1,100 active; inhibition, % at 10 µM; shares compounds with RGS4 act;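 active means inhibition exceeding 3 SD of buffer-only control wells, cut at about 26% in these data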;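 further: percent drop in integrated peak-minus-baseline over baseline Fluo4 ratio after carbachol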
Numbers without * were called inactive; i = inactive; x = no result given. Compounds with a hit are over-represented: about 3.5% of the library has one in this group of screens.

SMILES	MrgX1 agonist	RGS4 inh	MrgX1 PAM	RGS4 act	MrgX1 antagonist	RGS4 act valid	RGS4 act ctr
O=C(NCc1ccc2c(c1)OCO2)c1ccc(C2SCC(=O)N2Cc2ccco2)cc1 (configuration not stated)	i	i	i	-7.7*	i	71*	84*
Cc1ccccc1OCC(=O)Nc1ccc2[nH]ncc2c1	i	i	i	i	i	x	x
CCCN1C(=O)/C(=C/c2c(N3CCNC(=O)C3CC(=O)OCC)nc3c(C)cccn3c2=O)SC1=S (configuration not stated)	i	i	i	i	i	x	x
O=C(Nc1ccccc1C(=O)O)c1cc(S(=O)(=O)N2CCCCCC2)ccc1Cl	i	i	i	-8.4*	i	0	0
CNS(=O)(=O)c1cccc(C(=O)OCc2cc(Cl)cc3c2OCOC3)c1	i	i	i	-8.6*	i	0	0
Cc1cc(C)n(-c2ccc(C(=O)Nc3ccc(C)c(S(=O)(=O)N4CCOCC4)c3)cc2)n1	i	i	i	-8.1*	i	89*	57*
O=C(O)c1cc(N/N=C/C=C/c2ccccc2[N+](=O)[O-])ccc1Cl	i	i	i	i	i	x	x
Nc1cc(=O)[nH]c(SCC(=O)Nc2ccc(Oc3ccccc3)cc2)n1	i	i	i	-10*	i	0	0
Cc1cc(NC(=O)CSc2cn(CCNC(=O)c3ccc(F)cc3)c3ccccc23)no1	i	i	i	-7.7*	i	69*	33*
CCOc1cc(/C=C/c2nc3cc(C)c(C)cc3s2)ccc1OCC(=O)N1CCOCC1	i	i	i	i	i	x	x
c1ccc(CNc2nc(-c3cccnc3)nc3ccccc23)cc1	i	i	i	-8.4*	i	84*	37*
c1ccc2nc3c(nc2c1)OCC1CCCCN31 (configuration not stated)	i	i	i	-7.6*	i	72*	84*
O=[N+]([O-])c1ccc(S(=O)(=O)Nc2nnc(C(F)(F)F)s2)cc1	i	i	i	i	i	x	x
CC1Cc2ccccc2N1C(=O)COC(=O)c1c2c(nc3ccccc13)CCCCC2 (configuration not stated)	i	i	i	-9*	i	88*	84*
O=[N+]([O-])c1cnc2ccccc2c1	i	i	i	i	i	x	x
COC(=O)[C@@]12CCCCN1[C@H](c1ccc(-c3ccc(OC)cc3)c(OC)c1)[C@@H]1C(=O)N(C)C(=O)[C@@H]12	i	x	i	x	i	x	x
COCCNc1nc(SC)nc2sc3c(c12)CCN(C)C3	i	i	i	i	i	x	x
Cc1ccc(CN2CC(C(=O)N3CCN(c4ccccc4O)CC3)CC2=O)cc1 (configuration not stated)	i	i	i	i	i	x	x
Cc1cccc(S(=O)(=O)N2CCN(Cc3ccc4c(c3)OCO4)CC2)c1	i	i	i	-10*	i	68*	84*
CCCCCCCCCn1c2c(c(=N)c3c1CCC3)CCCC2	x	i	x	-11*	x	92*	95*
Cc1ccc(NC(=O)Cn2cc3c(n2)CCC(C)C3)cc1 (configuration not stated)	i	i	i	i	i	x	x
O=C(CSc1c2c(nc3ccc(Cl)cc13)CCCC2)NCCCN1CCOCC1	i	i	i	-11*	i	92*	91*
CCCn1c(N)c(N(CCOC)C(=O)c2ccc(N(C)S(=O)(=O)c3ccc(C)cc3)cc2)c(=O)[nH]c1=O	i	i	i	i	i	x	x
CCOC(=O)c1cnc(Nc2nc3ccccc3o2)nc1CSC(=S)N(CC)CC	i	i	i	i	i	x	x
COc1cc(NC(=O)Nc2cccc(Cl)c2)c(OC)cc1NC(=O)CN1CCCCC1	i	i	i	-11*	i	38*	0
SMILES	MrgX1 agonist	RGS4 inh	MrgX1 PAM	RGS4 act	MrgX1 antagonist	RGS4 act valid	RGS4 act ctr
O=C(OCC(=O)N1CCc2ccccc21)c1c2c(nc3ccccc13)CCCCC2	i	i	i	-9.4*	i	83*	44*
CNC(=O)C1CC(=O)N(Cc2ccc3c(c2)OCO3)C(=Nc2ccc(OC)cc2)S1 (configuration not stated)	i	i	i	-11*	i	0	0
CC1CCc2c(nc3ncnn3c2NCCN(C)C)C1 (configuration not stated)	i	i	i	i	i	x	x
c1ccc(CN2CCC(N3CCN(Cc4ccc5c(c4)OCO5)CC3)CC2)cc1	i	i	i	i	i	x	x
CCCCN1CC[C@H]2C=CC[C@@H](C(=O)NCc3ccc(OC)cc3)[C@H]2C1=O	i	i	i	i	i	x	x
Nc1ccc2c3c(cccc13)C(=O)N(c1ccccc1)C2=O	x	i	x	i	x	x	x
Cc1nc2ccc(C(C(F)(F)F)(C(F)(F)F)C(F)(F)F)cc2[nH]1	i	i	i	i	i	x	x
CN(C)c1ccc(/C=N/n2c(-c3ccccc3Br)n[nH]c2=S)cc1	i	i	i	-12*	i	94*	94*
Cc1cc(O)c(-c2cc(C(=O)Nc3ccc(S(=O)(=O)N4CCOCC4)cc3)[nH]n2)cc1C	i	i	i	i	i	x	x
CCOC(=O)C1=C(C)NC(C)=C(C(=O)OCC)C1C(=O)OCC(=O)NC1(C#N)CCCCC1	i	i	i	-11*	i	46*	0
CCCN1CCc2c(sc(NC(=O)c3ccc(S(=O)(=O)N(C)c4ccccc4)cc3)c2C(=O)NC)C1	i	i	i	-9.5*	i	84*	52*
Oc1ccccc1-c1nc(NC2CCCC2)c2ccccc2n1	i	i	i	-7.8*	i	74*	59*
O=C(c1ccco1)N1CCC(c2nc3ccccc3[nH]2)CC1	i	i	i	i	i	x	x
Cc1ccc(C)c(S(=O)(=O)/N=C2\C=C(NS(=O)(=O)c3ccccc3)C(=O)c3ccccc32)c1	i	i	i	i	i	x	x
Cc1ccc(-n2nc3c(N4CCC(C(=O)NCc5cccc(F)c5)CC4)nnc(C)c3c2C)cc1	i	i	i	i	i	x	x
Cn1c(SCC(=O)Nc2ccc3[nH]c(=O)[nH]c3c2)nnc1-c1ccccc1	i	i	i	i	i	x	x
O=[N+]([O-])c1cc([N+](=O)[O-])c(Oc2ccc(F)cc2)cc1NN1CCCCC1	i	i	i	i	i	x	x
O=C(COC(=O)c1cc(S(=O)(=O)N2CCOCC2)ccc1O)NCCc1ccccc1	i	i	i	-9.5*	i	0	0
